# Measured values pooled from the literature.
# Target: Muscarinic acetylcholine receptor M2 (CHRM2, Homo sapiens, UniProt P08172)
# Concentration: 10 µM
# One construct used (P08172 1-466): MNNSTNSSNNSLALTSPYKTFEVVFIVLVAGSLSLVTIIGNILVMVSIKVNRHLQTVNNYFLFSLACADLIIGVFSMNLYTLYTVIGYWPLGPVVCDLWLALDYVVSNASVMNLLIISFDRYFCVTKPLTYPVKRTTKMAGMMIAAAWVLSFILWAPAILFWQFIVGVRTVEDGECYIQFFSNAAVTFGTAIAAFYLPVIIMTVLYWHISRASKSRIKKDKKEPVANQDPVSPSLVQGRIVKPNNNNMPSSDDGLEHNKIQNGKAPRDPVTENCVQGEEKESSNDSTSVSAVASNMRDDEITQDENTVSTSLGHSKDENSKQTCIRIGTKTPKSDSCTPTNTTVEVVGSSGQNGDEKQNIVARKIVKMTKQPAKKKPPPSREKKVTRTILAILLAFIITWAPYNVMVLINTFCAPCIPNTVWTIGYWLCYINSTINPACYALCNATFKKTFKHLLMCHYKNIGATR
Structure (SMILES),assay,inhibition [%]
N#Cc1cc(Cn2c(N3CCCC3)nc3ccccc32)ccc1F,ligand displacement,7.75
O=C(Nc1ccc(S(=O)(=O)N2CCC(Cl)CC2)cc1)c1ccc([N+](=O)[O-])o1,"ligand displacement, radioligand",10
O=C1N=C(N2CCCCN2)S/C1=C\c1ccc(F)cc1O,"ligand displacement, radioligand",< 10
Ic1cccc2cnccc12,"ligand displacement, radioligand",0
O=C(NNS(=O)(=O)c1ccccc1F)c1cc(F)cc(-c2ccccn2)c1,cell-free assay,15.9
CCN(Cc1ccccc1C(F)(F)F)C(=O)C1CCN(S(=O)(=O)c2ccc3[nH]ncc3c2)CC1,"ligand displacement, radioligand",1
O=C(c1ccc(Cl)cc1)N(Cc1ccccc1)C1CCCCC1,cell-free assay,38.2
CCN(CC)c1ccc(C2Nc3ccc(C(=O)c4ccccc4)cc3NC3=C2C(=O)CC(C)(C)C3)cc1 (centres unmarked),"ligand displacement, radioligand",-1
CCCNc1nc2ccccc2n1Cc1ccc(Cl)cc1,ligand displacement,13.7
COc1cc(NC(C)=O)c(Cl)cc1C(=O)Nc1nccs1,cell-free assay,-25.3
CC1CCN(c2ccnc(NCc3cn(C)cn3)n2)CC1,ligand displacement,7.21
